High-throughput results: PubChem, The Scripps Research Institute Molecular Screening Center
M4 PAM: positive allosteric modulators of human muscarinic M4 receptor | P08173 | CHO-K1 hM4/Gqi5, Fluo-8 calcium fluorescence, ACh EC20; 0% = ACh EC20, 100% = maximal ACh | activation, % at 3 µM | 0.4% of 360,000 active | AID 624126;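 active = activation above its plate's cutoff, the mean activation of sample wells plus 3 SD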
TAAR1 agonist: agonists of human TAAR1. Q96RJ0. CHO RD-HGA16 TAAR1, Fluo-8 calcium fluorescence; vehicle wells 0%, saturating PEA agonist 100%. activation, % at 3 µM. 0.99% of 360,000 active;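 active = activation above the mean activation of all test compounds in the run plus 3 SD, cut at about 38% in these data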
Target sequence (Q96RJ0 whole entry, looked up): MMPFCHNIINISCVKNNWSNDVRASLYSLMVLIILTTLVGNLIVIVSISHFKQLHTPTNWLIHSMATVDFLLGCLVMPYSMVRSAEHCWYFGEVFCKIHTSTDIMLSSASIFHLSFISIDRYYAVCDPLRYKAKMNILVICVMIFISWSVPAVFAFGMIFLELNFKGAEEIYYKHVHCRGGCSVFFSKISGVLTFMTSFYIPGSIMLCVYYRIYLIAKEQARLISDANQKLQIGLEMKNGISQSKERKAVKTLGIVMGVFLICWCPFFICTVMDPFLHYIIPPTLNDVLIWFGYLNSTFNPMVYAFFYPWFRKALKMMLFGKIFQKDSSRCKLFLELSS
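Test system: RD-HGA16 (CHO) cells co-expressing Gα16 and hTAAR1 / Benchmarks: DMSO vehicle as 0%, PEA at EC100 as 100% / Repeats: no replicates (n 1) / Measure: % activation from peak over basal fluorescence ratio, DMSO-to-PEA scaled / Timing: 17-24 h plating, Fluo-8 75 min 37 °C, 30 min RT / Technique: kinetic Fluo-8 calcium fluorescence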
TAAR1 antagonist: antagonists of human TAAR1 | Q96RJ0 | CHO RD-HGA16 TAAR1, Fluo-8 calcium fluorescence, antagonist | inhibition, % at 3 µM | 1.5% of 360,000 active | AID 624466;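 active = inhibition above a per-plate cutoff, the mean inhibition of test compounds on that plate plus 3 SD, cut at about 49% in these data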;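 also: 0% = DMSO plus EC80 beta-PEA response and 100% = DMSO alone without agonist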
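System: CHO RD-HGA16 cells bearing hTAAR1. Reagent: EC80 β-phenethylamine stimulus. Schedule: seeding 17-24 h prior, 75-min 37 °C, 30-min RT dye loading. Signal: Fluo-8 intracellular calcium dye fluorescence, real-time kinetic reads. Read-out: % inhibition from peak post-agonist over basal fluorescence ratio. Benchmarks: vehicle wells and EC80 agonist wells. Replicates: n of 1.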
CHRM4 agonist: agonists of human muscarinic M4 receptor (CHRM4) | P08173 | CHO-K1 hM4/Gqi5, Fluo-8 calcium fluorescence; vehicle 0%, full acetylcholine response 100% | activation, % at 3 µM | 0.14% of 360,000 active | AID 624127;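 active = activation above the run mean over all test wells plus 3 SD, cut at about 32% in these data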;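 also: peak over basal fluorescence ratio per well then scaled between controls; 0% = DMSO wells and 100% = acetylcholine at EC100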
M4 antag: blocks acetylcholine activation of human M4 receptor | CHO-hM4 cells, ACh EC80, Fluo-8 calcium fluorescence | inhibition, % at 3 µM | 0.73% of 360,000 active | AID 624125;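 active = inhibition above its plate's cutoff, the mean inhibition of sample wells plus 3 SD, cut at about 27% in these data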;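 also: 0% = acetylcholine EC80 with DMSO and 100% = DMSO without agonist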
* marks the source's active call; other numbers are inactive results; nt = no result given. Rows were chosen to be rich in hits. Some 3% of all compounds tested hit in one or more screens of this group.

SMILES | M4 PAM | TAAR1 agonist | TAAR1 antagonist | CHRM4 agonist | M4 antag
CCOC(=O)CSc1ccc(C(=O)NCCCN2CCOCC2)cc1[N+](=O)[O-] | -17 | 2 | -12 | 0 | 27*
O=C(COC(=O)c1ccc(Br)o1)NCCNC(=O)COC(=O)c1ccc(Br)o1 | -1 | 6 | -13 | 0 | -5
Cc1ccccc1S(=O)(=O)Cc1ccc(C(=O)NC2CCCC2)o1 | 0 | 7 | -12 | 1 | -2
CC(C)CC(=O)Nc1cccc(C(=O)Nc2ccccc2C(=O)O)c1 | 30* | 7 | -17 | -2 | -22
C[C@H](CO)N1C[C@H](C)[C@@H](CN(C)C(=O)Nc2ccccc2)Oc2c(NC(=O)Nc3ccccc3)cccc2C1=O | -2 | 6 | 50* | 5 | 5
Cc1ccccc1C(=O)N1CCN(c2ccc(NC(=O)CSc3ccc(Cl)cc3)cc2)CC1 | -11 | 14 | 53* | 19 | 27*
COc1ccc(-c2csc3ncn(-c4ccccc4OC)c(=O)c23)cc1OC | 30* | 3 | -4 | 6 | -25
CCC(=O)N1CCN(c2ccc(NC(=O)c3ccco3)cc2Cl)CC1 | -3 | 6 | 19 | 9 | -10
COc1cc2c(cc1OC)[C@](C)(c1ccccc1)C[C@@H]2NCC=C(C)C | nt | 2 | -7 | nt | nt
O=C(Nc1ccccc1N1CCCC1)c1ccc(Cl)cc1Cl | -5 | 10 | -29 | -2 | -1
Cc1ccccc1C(OCCN(C)C)c1ccccc1 (configuration not stated) | -18 | 4 | 1 | 2 | 62*
Cc1ccc(-n2cc(CN3CCC(CO)(Cc4cccc(C(F)(F)F)c4)CC3)cn2)cc1 | -10 | 44* | 4 | 20 | 7
O=[N+]([O-])c1ccc(N2CCN(c3ccccc3)CC2)nc1 | -7 | 2 | 7 | 1 | -18
COc1ncccc1C(=O)Nc1c(-c2ccccc2)[nH][nH]c1=O | 1 | 2 | -25 | 3 | 39*
CN1CCCCC(NC(=O)CCCl)C1=O (configuration not stated) | nt | 0 | -14 | nt | nt
CN(C)CCCNCCCNC(=O)/C(=N\O)c1ccccc1 | 33* | 0 | -18 | 1 | -17
O=C1c2ccccc2C(c2nnnn2-c2ccc3c(c2)OCCO3)N1Cc1cccc(F)c1 (configuration not stated) | -1 | 1 | -1 | 2 | 2
C[C@@H]1CN([C@@H](C)CO)C(=O)CCCn2cc(nn2)CO[C@H]1CN(C)C(=O)Nc1ccc2c(c1)OCCO2 | nt | 1 | -2 | nt | nt
CCC(C)(C)c1ccc(OCCCC[n+]2cccc(C)c2)c(C(C)(C)CC)c1 | -17 | 32 | -16 | 2 | 47*
O=C(N/N=C/c1cn(-c2ccccc2)nc1-c1cc2ccccc2o1)c1ccncc1 | 0 | 7 | 48 | 7 | 7
CCOC(=O)[C@]12CCCC=C1N(Cc1ccco1)C(=O)[C@H](CC(=O)N1CCSCC1)C2 | 4 | 0 | 10 | -1 | 9
Fc1ccccc1NC(=S)NCCc1ccc(Cl)cc1 | -2 | 0 | 1 | 7 | -10
COC(=O)CCN1CCSCCS1(=O)=O | nt | 1 | -12 | nt | nt
O=C1NC2(CCCCCC2)N=C1c1ccc(Br)cc1 | 17 | -3 | -5 | 0 | 35*
Cc1cc2c(c(=O)o1)[C@@]1(C(=O)N(C)c3ccccc31)C1=C(CCCC1=O)O2 | nt | 0 | -6 | nt | nt
N#CC(C#N)=C1C=CC=CN1/C(=C\c1ccco1)C(=O)c1ccc(Cl)cc1 | -12 | 8 | 27 | 3 | 55*
CCCCN1CCC(CN2C(=S)NC[C@@H]2CC(C)C)CC1 | 10 | 2 | -14 | 0 | -12
NC(Cc1ccc(C(F)(F)F)cc1)c1csc(NC(=O)Nc2ccccc2Oc2ccccc2)n1 (configuration not stated) | 0 | 31 | 41 | 9 | 2
CCN(CCCc1ccccc1)CCCc1ccccc1 | -18 | 7 | -9 | 1 | 89*
O=C(COc1cccnc1[N+](=O)[O-])Nc1ncc(Cl)cc1Cl | 25* | 11 | -20 | 2 | -18
